# SKN-1 inh: suppressors of acrylamide-induced Pgst-4::GFP reporter in worms, primary screen, SKN-1 inhibitor project, whole organism, uHTS, GFP/RFP fluorescence ratio, strain VP596; C. elegans VP596 Pgst-4::GFP/RFP ratio, 24 h; inhibition, % at 21.8 µM; actives 0.49% (n = 360,000); AID 624304, 2012;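 active = interference check ratio from 0.5 to 1.5 plus GFP to RFP signal ratio inhibition reaching or exceeding a fixed threshold, cut at about 30% in these data, passing the limit was not always enough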
# iPSC survival up: enhancers of single-cell hiPSC survival, primary screen, ATPlite luminescence. survival enhancement, % at 20 µM. 100% = ROCK inhibitor wells, 0% = DMSO. actives 0.044% (n = 360,000); in the data active = survival enhancement above about 18%;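 also: cells exposed to compounds for 16 hours before the ATP read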
# FAS-TE inh: FAS thioesterase domain inhibitors, primary screen, biochemical, fluorescence intensity, uHTS. Fatty acid synthase (Homo sapiens), P49327. recombinant FAS-TE, OMFH fluorogenic substrate, fluorescence endpoint. inhibition, % at 15 µM. actives 0.67% (n = 360,000);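 active = compounds whose normalised, plate-corrected inhibition of enzyme fluorescence in the single-dose primary screen is 50% or more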;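 also: 0% = DMSO with enzyme and 100% = substrate without enzyme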
# DAGLB inh: DAGLB lipase inhibitors, primary screen, biochemical, fluorescence, HTS. Diacylglycerol lipase-beta (Homo sapiens), Q8NCG7. HEK293T DAGLB membrane lysate, EnzChek fluorogenic substrate. inhibition, % at 5.17 µM. actives 0.059% (n = 340,000). AID 504411, 2011; in the data active = inhibition above about 34%;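 also: 0% = enzyme with vehicle and 100% = wells lacking enzyme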
# Target sequence (Q8NCG7 whole entry, looked up): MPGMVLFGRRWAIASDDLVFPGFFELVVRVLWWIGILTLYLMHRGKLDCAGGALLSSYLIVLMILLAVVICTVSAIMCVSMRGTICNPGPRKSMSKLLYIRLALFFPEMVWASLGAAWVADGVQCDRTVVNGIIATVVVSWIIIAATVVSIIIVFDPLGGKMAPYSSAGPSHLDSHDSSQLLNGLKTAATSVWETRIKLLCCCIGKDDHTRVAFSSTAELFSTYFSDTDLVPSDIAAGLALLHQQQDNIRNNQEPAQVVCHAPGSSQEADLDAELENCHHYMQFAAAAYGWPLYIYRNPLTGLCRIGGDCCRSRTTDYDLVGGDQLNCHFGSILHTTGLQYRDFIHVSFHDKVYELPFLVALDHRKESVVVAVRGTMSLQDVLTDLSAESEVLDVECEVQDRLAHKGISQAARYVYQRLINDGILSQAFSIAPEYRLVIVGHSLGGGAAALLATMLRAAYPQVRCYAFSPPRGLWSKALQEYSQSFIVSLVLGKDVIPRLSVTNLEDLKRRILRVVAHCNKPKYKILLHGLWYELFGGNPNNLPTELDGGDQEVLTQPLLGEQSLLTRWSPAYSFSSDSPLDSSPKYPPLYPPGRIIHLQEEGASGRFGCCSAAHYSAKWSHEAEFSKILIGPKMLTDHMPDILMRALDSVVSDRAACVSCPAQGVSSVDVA
# MT1-MMP act inh: blockers of MT1-MMP proenzyme processing, primary screen, HT1080 RFP-PRO-GFP cells, GFP/RFP fluorescence; GFP/RFP ratio fluorescence, overnight; percent of plate control window, DMSO zero; GFP/RFP ratio change, % at 20 µM; actives 0.061% (n = 360,000);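 active = GFP/RFP ratio change of at least 30% with cell ATP level not reduced by more than half and red fluorescence within 50% of control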
#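 Compound: 20 µM single dose, 1% DMSO / System: HT1080 RFP-PRO-GFP cells / Controls: DMSO and RFP-L50D-GFP cell wells / Read-out basis: GFP/RFP fluorescence ratio / Schedule: overnight compound exposure at 37 °C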
# DAGLB confirm: DAGLB lipase inhibitors, retest, confirmation, biochemical, fluorescence, HEK293T membranes; shares compounds with DAGLB inh; HEK293T DAGLB membrane lysate, EnzChek fluorogenic substrate; inhibition, % at 5.17 µM; actives 73% (n = 190);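 active = mean inhibition over triplicate wells above a set limit taken from the primary lipase screen, cut at about 34% in these data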;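 also: 0% = DAGLB with DMSO and 100% = wells lacking DAGLB enzyme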
# * hit, by the source's call; nt = no result shown; ! = not active in a repeat. Most compounds without a hit are left out; they make up all but 1.3% or so of the library.
SMILES,SKN-1 inh,iPSC survival up,FAS-TE inh,DAGLB inh,MT1-MMP act inh,others
CCN(CC)C(=S)Sc1c(-c2ccccc2)c2cc(Cl)ccc2[nH]c1=O,35.1*,-2.2,12.2,6.4,-1.1,
CSCCC(NS(=O)(=O)c1ccc(C)c(C(=O)O)c1)C(=O)O (centres undefined),-7.2,0.0,-0.5,0.0,3.0,
Oc1ccccc1N=Nc1nc(-c2ccccc2)c(-c2ccccc2)[nH]1,19.3,-6.4,29.4,38.2*,9.6,DAGLB confirm=52.5*
COc1cc(/C=C2/C(=O)NN(c3ccc(C)c(Cl)c3)C2=O)cc([N+](=O)[O-])c1O,0.2,-0.7,-0.1,39.1*,0.2,DAGLB confirm=38.2*
COc1ccc(S(=O)(=O)N2CCOCC2)cc1N=Nc1sc(N)nc1-c1ccccc1,3.7,-0.6,-7.6,56.3*,18.1,DAGLB confirm=91.5*
COc1cccc(COc2cc3ccccc3nc2C)c1,44.6*,-0.8,17.5,-8.4,1.2,
COc1cccc(C(c2sc3ncnn3c2O)N2CC(C)OC(C)C2)c1 (centres undefined),35.4*,-1.9,-10.9,-0.3,-2.0,
CC(C)C(=O)N1CCCC1(C)C(=O)Nc1cccc(Oc2ccccc2)c1 (centres undefined),-2.1,-1.1,-0.5,nt,4.9,
Nc1nc(-c2ccccc2)c(N=Nc2cccnc2)s1,16.5,-0.3,1.6,50.9*,18.6,DAGLB confirm=50.5*
O=C(NC1CCCC1)C(C1CC1)n1c(-c2cc3ccccc3[nH]2)nc2ccccc21 (centres undefined),3.1,nt,nt,nt,-1.6,
O=C(Nc1ccc(N2CCCCC2)cc1)c1ccc2ccccc2n1,68.8*,-0.6,20.7,1.1,7.4,
CCc1ccc(NC(=S)Nc2ccc(S(=O)(=O)Nc3ncccn3)cc2)cc1,-16.8,-0.7,-6.5,53.7*,1.6,DAGLB confirm=-1.3
N#C/C(=C/c1ccc(O)c(O)c1)C(=O)NCc1ccc(Cl)cc1,-0.4,0.0,8.2,44.9*,-6.9,DAGLB confirm=24.2
CN(C)c1ccc(/C=C/c2ccc3c4ccccc4ccc3[n+]2-c2ccccc2)cc1,82.8,-0.5,-4.4,35.4*,56.7,DAGLB confirm=61.3*
O=C(CCN1CCCCCC1)Nc1ccccc1F,49.1*,3.4,-1.4,2.7,2.0,
CC1(C(=O)O)CCCN(C(=O)c2cccnc2Oc2ccccc2)C1 (centres undefined),-0.8,2.1,-10.6,nt,2.4,
O=C(O)c1ccc(S(=O)(=O)c2ccccc2)cc1,40.4*,-0.6,-5.4,0.0,3.8,
O=[N+]([O-])c1ccc(-c2cn(-c3ccc(Cl)cc3)cn2)cc1,16.6,0.1,15.0,nt,4.7,
CC(C)N1CCC1(C)C(=O)Nc1cc(-c2ccccc2)nn1C (centres undefined),6.5,-0.1,-4.2,nt,-3.4,
O=S1(=O)C[C@H](N2CCN(CC3CC3)CC2)[C@@H](COCc2ccccc2)N1,8.3,-1.0,-17.1,nt,1.1,
CN(C)c1ccc(N=Nc2cccc3ccoc23)cc1,28.7,-0.3,18.1,10.8,5.5,
CC(OC(=O)c1ccccc1Br)C(=O)Nc1nc(-c2cccc([N+](=O)[O-])c2)cs1 (centres undefined),-0.6,-0.5,5.3,7.7,1.3,
COc1ccc(OC)c(NC(=O)CSc2nnc(CNC(=O)c3ccccc3F)o2)c1,-17.4,0.2,-4.0,35.8*,-1.3,DAGLB confirm=-6.2
CCCCCCCC/C=C\CCCCCCCC(=O)O,0.3,4.2,62.1*,0.4,1.4,
CCOC(=O)C1CCN(c2ccc([N+](=O)[O-])cc2S(=O)(=O)N2CCOCC2)CC1,14.6,0.3,8.9,-0.3,-0.5,
